Activity calls are given as the source filed them. The rule behind the calls is not given here.
Legend:
Homo sapiens [1] = organism: Homo sapiens; experiment: Inhibition of sodium potassium ATPase in human OVCA432 cells assessed as downregulation of p53 protein expression at 100 nM after 72 hrs by Western blot analysis; assay type: cell-based
Method in brief: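 Cells exposed to 100 nM for 72 h; RIPA lysates, 25 µg protein on SDS-PAGE/PVDF, anti-p53 (1:500) overnight at 4 °C, HRP secondary, chemiluminescence, actin control; densitometry.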

Homo sapiens [2] = organism: Homo sapiens; experiment: Inhibition of sodium potassium ATPase in human OVSAHO cells assessed as increase in ERK phosphorylation levels at 100 nM after 120 mins by Western blot analysis; assay type: cell-based
Method in brief: (§1)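 Cells exposed to 100 nM for indicated times; RIPA lysates, 25 µg protein on SDS-PAGE/PVDF probed for phospho-ERK and total ERK (1:500 each), HRP secondary, chemiluminescent detection.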

[3] = Antiproliferative activity against CD-1 mouse MOE cells harboring PTENshRNA/KRASG12V mutation after 72 hrs; assay type: functional, cell-based; details: CD-1, MOE
Method in brief: (§2)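 MOE cells from pooled oviducts of 8-week-old female CD1 mice in supplemented α-MEM with EGF, insulin, transferrin, selenite, β-estradiol; scrambled and PTEN shRNA/KRAS G12V clones kept under puromycin (plus hygromycin for the mutant). Log-phase cells seeded 5,000/well, overnight, DMSO-dissolved compound added, 72 h; viable cells read by MTS-type absorbance; IC50 in nM relative to DMSO control.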

OVSAHO = experiment: Induction of apoptosis in human OVSAHO cells assessed as upregulation of cleaved PARP expression at 100 nM after 72 hrs by Western blot analysis; assay type: functional, cell-based
Method in brief: (§3)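 Treated cells washed with PBS, lysed in RIPA on ice 15 min, cleared 14,000 g at 4 °C; 25 µg protein by BCA run on SDS-PAGE, PVDF, milk block, primary antibody overnight at 4 °C, HRP anti-rabbit, chemiluminescence; actin loading control; densitometry, n = 3, mean ± SEM.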

OVCAR-3 [4] = experiment: Induction of apoptosis in human OVCAR3 cells assessed as decrease in Bcl-xL levels at 100 nM by Western blot analysis; assay type: functional, cell-based; method in brief: as §3
OVCAR-3 [5] = experiment: Induction of apoptosis in human OVCAR3 cells assessed as upregulation of cleaved caspase 3 expression at 100 nM by Western blot analysis; assay type: functional, cell-based; method in brief: as §3
Homo sapiens [6] = organism: Homo sapiens; experiment: Inhibition of sodium potassium ATPase in human OVCAR3 cells assessed as upregulation of p21 protein expression at 100 nM by Western blot analysis; assay type: cell-based; method in brief: as §3
Homo sapiens [7] = organism: Homo sapiens; experiment: Inhibition of sodium potassium ATPase in human OVCAR3 cells assessed as increase in ERK phosphorylation levels at 100 nM after 120 mins by Western blot analysis; assay type: cell-based; method in brief: as §1
Homo sapiens [8] = organism: Homo sapiens; experiment: Inhibition of sodium potassium ATPase in human OVSAHO cells assessed as upregulation of p21 protein expression at 100 nM by Western blot analysis; assay type: cell-based; method in brief: as §3
OVCAR-3 [9] = experiment: Cell cycle arrest in human OVCAR3 cells assessed as accumulation at G2/M phase at 100 nM after 72 hrs by propidium iodide staining-based flow cytometry method; assay type: functional
Method in brief: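 Cells in 6-well plates treated 72 h, trypsinized, fixed in 70% ethanol, PBS-washed, stained in PBS with 1 mg/mL RNase and 50 µg/mL propidium iodide for 30 min in the dark at room temperature; DNA content by flow cytometry, phase distribution compared with vehicle.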

OVCAR-3 [10] = experiment: Induction of apoptosis in human OVCAR3 cells assessed as decrease in Mcl-1 levels at 100 nM by Western blot analysis; assay type: functional, cell-based; method in brief: as §3
[11] = Antiproliferative activity against CD-1 mouse MOE cells derived from 85 to 120 passages after 72 hrs; assay type: functional, cell-based; details: CD-1, MOE; method in brief: as §2
Homo sapiens [12] = organism: Homo sapiens; experiment: Inhibition of sodium potassium ATPase in human OVSAHO cells assessed as downregulation of p53 protein expression at 100 nM after 72 hrs by Western blot analysis; assay type: cell-based
OVCAR-3 [13] = experiment: Induction of apoptosis in human OVCAR3 cells assessed as upregulation of cleaved PARP expression at 100 nM by Western blot analysis; assay type: functional, cell-based; method in brief: as §3
[14] = Antiproliferative activity against CD-1 mouse MOE cells derived from 8 to 25 passages after 72 hrs; assay type: cell-based; details: CD-1, MOE; method in brief: as §2
Homo sapiens [15] = organism: Homo sapiens; experiment: Inhibition of sodium potassium ATPase in human OVCAR3 cells assessed as reduction in TNFalpha-induced NFkappaB activation at 100 nM after 4 hrs by luciferase reporter gene assay relative to control; assay type: cell-based
Method in brief: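 OVCAR3 plated 25,000/well, overnight, transfected 24 h with 0.05 µg/well NF-κB-element luciferase reporter in serum medium; then 10 ng/mL TNFα plus 100 nM compound for 4 h; luciferase luminescence, fold change versus untreated, ANOVA.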

[16] = Antiproliferative activity against CD-1 mouse MOE cells harboring scrambled RNA after 72 hrs; assay type: cell-based; details: CD-1, MOE; method in brief: as §2
Homo sapiens [17] = organism: Homo sapiens; experiment: Inhibition of sodium potassium ATPase in human OVCAR3 cells assessed as downregulation of p53 protein expression at 100 nM after 72 hrs by Western blot analysis; assay type: cell-based; method in brief: as §3
HT-29 = experiment: Antiproliferative activity against human HT-29 cells after 72 hrs by CellTiter 96 aqueous one solution assay; assay type: functional, cell-based; details: HT-29, 72 h
Method in brief: (§4)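 Log-phase cells harvested by trypsin with two PBS washes, seeded 5,000/well, incubated overnight. Serial dilutions of compound from DMSO stock added, 72 h exposure. Viability read by absorbance. IC50 (nM) calculated relative to DMSO solvent control.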

MDA-MB-231 = experiment: Antiproliferative activity against human MDA-MB-231 cells after 72 hrs by CellTiter 96 aqueous one solution assay; assay type: functional, cell-based; details: MDA-MB-231, 72 h; method in brief: as §4
OVCAR-3 [18] = experiment: Antiproliferative activity against human OVCAR3 cells after 72 hrs by CellTiter 96 aqueous one solution assay; assay type: functional, cell-based; details: OVCAR-3, 72 h
Method in brief: as §4, with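 “control. Cultures at 37 °C, 5% CO2 in their own media (RPMI, MEM, DMEM, or Medium 199/MCDB for IOSE-80).” for “control.”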

OVCAR-8 = experiment: Antiproliferative activity against human OVCAR8 cells after 72 hrs by CellTiter 96 aqueous one solution assay; assay type: functional, cell-based; details: OVCAR-8, 72 h
Method in brief: as §4, with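 “control. Cultures at 37 °C, 5% CO2 in their own media (RPMI, MEM, DMEM, or Medium 199/MCDB for IOSE-80).” for “control.”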

MDA-MB-435 = experiment: Antiproliferative activity against human MDA-MB-435 cells after 72 hrs by CellTiter 96 aqueous one solution assay; assay type: functional, cell-based; details: MDA-MB-435, 72 h; method in brief: as §4
[19] = Antiproliferative activity against human IOSE-80 cells after 72 hrs by CellTiter 96 aqueous one solution assay; assay type: cell-based; details: IOSE80, 72 h; method in brief: as §4
OVCAR-5 = experiment: Antiproliferative activity against human OVCAR5 cells after 72 hrs by CellTiter 96 aqueous one solution assay; assay type: functional, cell-based; details: OVCAR-5, 72 h; method in brief: as §4
OVCAR-4 = experiment: Antiproliferative activity against human OVCAR4 cells after 72 hrs by CellTiter 96 aqueous one solution assay; assay type: functional, cell-based; details: OVCAR-4, 72 h; method in brief: as §4
KURAMOCHI = experiment: Antiproliferative activity against human Kuramochi cells after 72 hrs by CellTiter 96 aqueous one solution assay; assay type: functional, cell-based; method in brief: as §4
[20] = Antiproliferative activity against human OVSAHO cells after 72 hrs by CellTiter 96 aqueous one solution assay; assay type: functional, cell-based; method in brief: as §4

Structure (SMILES)	inhibition (Homo sapiens [1])	inhibition (Homo sapiens [2])	IC50 [3]	Activity (OVSAHO)	Activity (OVCAR-3 [4])	Activity (OVCAR-3 [5])	inhibition (Homo sapiens [6])	inhibition (Homo sapiens [7])	inhibition (Homo sapiens [8])	Activity (OVCAR-3 [9])	Activity (OVCAR-3 [10])	IC50 [11]	inhibition (Homo sapiens [12])	Activity (OVCAR-3 [13])	IC50 [14]	inhibition (Homo sapiens [15])	IC50 [16]	inhibition (Homo sapiens [17])	further results
CO[C@H]1[C@H](O[C@H]2CC[C@]3(C=O)[C@H]4CC[C@]5(C)[C@@H](C6=CC(=O)OC6)CC[C@]5(O)[C@@H]4CC[C@]3(O)C2)O[C@H](C)[C@H](O)[C@@H]1OC [STREBLOSIDE]	Active	Active	> 50000 nM	Active	Active	Active	Active	Active	Active	Active	Active	> 50000 nM	Active	Active	> 50000 nM	29%	> 50000 nM	Active	
C[C@H]1O[C@@H](O[C@H]2[C@@H](O)C[C@H](O[C@H]3[C@@H](O)C[C@H](O[C@H]4CC[C@@]5(C)[C@H](CC[C@@H]6[C@@H]5CC[C@]5(C)[C@@H](C7=CC(=O)OC7)CC[C@]65O)C4)O[C@@H]3C)O[C@@H]2C)C[C@H](O)[C@@H]1O [DIGITOXIN]	Active	Active	> 50000 nM	Active	Active	Active	Active	Active	Active	Active	Active	> 50000 nM	Active	Active	> 50000 nM	50%	> 50000 nM	Active	IC50 (HT-29): 67.6 nM; IC50 (MDA-MB-231): 482 nM; IC50 (OVCAR-3 [18]): 117 nM; IC50 (OVCAR-8): 71.5 nM; IC50 (MDA-MB-435): 43.3 nM; IC50 [19]: 48.4 nM; IC50 (OVCAR-5): 321 nM; IC50 (OVCAR-4): 426 nM; IC50 (KURAMOCHI): 5910 nM; IC50 [20]: 250 nM

Reference: ChEMBL document CHEMBL4052609, “(+)-Strebloside-Induced Cytotoxicity in Ovarian Cancer Cells Is Mediated through Cardiac Glycoside Signaling Networks” (J Nat Prod, 2017)
